Columns and labels:
NRP1 (PAE/NRP1 cells) [1] = target: T1, NRP1 (PAE/NRP1 cells) (Homo sapiens, UniProt O14786); details: read-out: IC50, 125I-VEGF-A binding to PAE/NRP1 and tumor cells; cited from earlier work
NRP1 (PAE/NRP1 cells) [2] = target: T1, NRP1 (PAE/NRP1 cells); assay: Inhibition of 125I-VEGF-A165 binding to PAE/NRP1 cells; details: 100 μM compound; 0.1 nM 125I-VEGF-A165; mean ± SEM, three experiments
In short: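 Porcine aortic endothelial cells stably expressing NRP1 (Ham's F12, 10% FBS, hygromycin B) were grown to confluence. They received test compound (0.1−100 μM), then 0.1 nM 125I-VEGF-A165 (1200−1800 Ci/mmol). Nonspecific binding was taken with 100-fold excess unlabeled VEGF. IC50 was fitted from competition curves for compounds giving >70% inhibition at 100 μM. Three independent experiments in triplicate, mean ± SEM.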

HUVECs = assay: VEGF-induced HUVEC migration; assay type: cell-based, human; details: 100 μM; VEGF 25 ng/mL; 4 h
In short: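 HUVECs were pretreated 30 min with test compound or DMSO, then 1.5 × 10^5 cells in EBM/0.1% BSA were loaded into collagen I-coated transwell inserts (8 μm pores). Bottom wells held VEGF at 25 ng/mL, or medium control. Plates ran 4 h at 37 °C. Migrated underside cells were stained and counted in four fields at ×100. Three independent experiments in duplicate, mean ± SEM.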

A549 cells = assay: A549 cell viability; assay type: cell-based, human
In short: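 A549 cells kept in RPMI 1640 with L-glutamine, seeded at 4 × 10^3 cells/well in serum-free medium with graded 5-FU or paclitaxel, with or without test compound at 100 μM. After 44 h, XTT was added for a further 4 h (48 h total). Formazan was read at 490 nm against 595 nm reference. Three independent experiments in triplicate, mean ± SEM.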

T1 sequence (O14786 22-923): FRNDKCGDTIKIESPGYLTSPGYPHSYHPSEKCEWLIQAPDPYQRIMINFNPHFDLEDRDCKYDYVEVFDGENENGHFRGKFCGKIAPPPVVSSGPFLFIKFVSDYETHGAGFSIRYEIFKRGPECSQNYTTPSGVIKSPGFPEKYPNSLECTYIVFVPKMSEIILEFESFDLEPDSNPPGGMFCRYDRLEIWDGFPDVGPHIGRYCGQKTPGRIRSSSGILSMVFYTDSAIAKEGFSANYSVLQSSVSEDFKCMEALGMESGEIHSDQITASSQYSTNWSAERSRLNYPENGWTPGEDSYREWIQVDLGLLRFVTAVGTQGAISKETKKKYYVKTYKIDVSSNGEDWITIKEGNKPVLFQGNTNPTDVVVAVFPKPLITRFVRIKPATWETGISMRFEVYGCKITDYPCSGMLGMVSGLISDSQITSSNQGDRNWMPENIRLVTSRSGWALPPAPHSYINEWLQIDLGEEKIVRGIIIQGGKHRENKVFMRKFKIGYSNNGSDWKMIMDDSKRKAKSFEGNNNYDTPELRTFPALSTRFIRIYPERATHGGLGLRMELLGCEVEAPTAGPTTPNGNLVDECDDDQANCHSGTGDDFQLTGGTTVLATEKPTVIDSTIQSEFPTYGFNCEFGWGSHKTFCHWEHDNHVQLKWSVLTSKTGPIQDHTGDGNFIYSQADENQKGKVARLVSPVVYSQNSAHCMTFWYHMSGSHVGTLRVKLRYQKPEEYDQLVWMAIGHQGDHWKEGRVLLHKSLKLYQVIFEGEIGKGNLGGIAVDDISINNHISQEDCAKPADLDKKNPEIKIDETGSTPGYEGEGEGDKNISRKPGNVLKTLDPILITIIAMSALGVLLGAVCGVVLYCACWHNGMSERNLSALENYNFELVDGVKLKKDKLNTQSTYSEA

inhibition of 125I-VEGF binding to PAE/NRP1 cells at 100 μM (NRP1 (PAE/NRP1 cells) [2]) [%] | Molecule | further results
 | 1: bicyclic peptide corresponding to the C-terminal 28 amino acids of VEGF-A165 [Compound 1] | IC50 (NRP1 (PAE/NRP1 cells) [1]): 2000 to 3000 nM
51 ± 7.9 | H-kPAR-OH [Compound 18] | 
22 ± 1.2 | H-KPAK-OH [Compound 23] | 
19 ± 7.6 | H-KPAQ-OH [Compound 24] | 
 | N=C(N)NCCC[C@H](NC(=O)c1sccc1NS(=O)(=O)c1cccc2nsnc12)C(=O)O [Compound 2, (S)-2-(3-(Benzo[c][1,2,5]thiadiazole-4-sulfonamido)thiophene-2-carboxamido)-5-guanidinopentanoic Acid] | VEGF-A induced migration of HUVECs (HUVECs): significantly reduced; A549 cell viability (A549 cells; 48 h incubation): significant reduction; enhancement of the cytotoxic effect of 5-fluorouracil (A549 cells; A549 cells, 100 μM 2): ~10 fold; enhancement of the cytotoxic effect of paclitaxel (A549 cells; A549 cells, 100 μM 2): approximately 4 fold
36 ± 5.1 | H-KPaR-OH [Compound 19] | 
22 ± 9.5 | H-KPAr-OH [Compound 22] | 

Source: publication PMC2841442 (Journal of Medicinal Chemistry, 2010)
